The values below come from PubChem BioAssay AID588416 (The Scripps Research Institute Molecular Screening Center, 2011).

Structures are written as SMILES. Activity calls are given as the source filed them.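 How the source made its calls: active means IC50 at or below 1000 nM; inactive means IC50 above 1000 nM.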

The target of the experiment is Protein-arginine deiminase type-4 (Homo sapiens) (UniProt Q9UM07). The experiment in a line: PAD4 enzyme inhibition, citrulline production – biochemical, colorimetric substrate assay, assay provider data, 0-50 µM, late-stage follow-up (AID 588416). Particulars: recombinant PAD4, BAEE substrate, citrulline colorimetric absorbance. In outline: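 System – recombinant PAD4 · Input – 0.2 µM PAD4 · Incubation – 15 min + 15 min at 37 °C · Replication – duplicates · Doses – 7-point series, top 50 µM · Reagent – 10 mM BAEE substrate · Measure – IC50 from curve fit, citrulline quantified via citrulline standard curve · Measured by – colorimetric citrulline absorbance at 540 nm, diacetyl monoxime–thiosemicarbazide development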
Sequence of Protein-arginine deiminase type-4 (Homo sapiens) (Q9UM07 whole entry, looked up): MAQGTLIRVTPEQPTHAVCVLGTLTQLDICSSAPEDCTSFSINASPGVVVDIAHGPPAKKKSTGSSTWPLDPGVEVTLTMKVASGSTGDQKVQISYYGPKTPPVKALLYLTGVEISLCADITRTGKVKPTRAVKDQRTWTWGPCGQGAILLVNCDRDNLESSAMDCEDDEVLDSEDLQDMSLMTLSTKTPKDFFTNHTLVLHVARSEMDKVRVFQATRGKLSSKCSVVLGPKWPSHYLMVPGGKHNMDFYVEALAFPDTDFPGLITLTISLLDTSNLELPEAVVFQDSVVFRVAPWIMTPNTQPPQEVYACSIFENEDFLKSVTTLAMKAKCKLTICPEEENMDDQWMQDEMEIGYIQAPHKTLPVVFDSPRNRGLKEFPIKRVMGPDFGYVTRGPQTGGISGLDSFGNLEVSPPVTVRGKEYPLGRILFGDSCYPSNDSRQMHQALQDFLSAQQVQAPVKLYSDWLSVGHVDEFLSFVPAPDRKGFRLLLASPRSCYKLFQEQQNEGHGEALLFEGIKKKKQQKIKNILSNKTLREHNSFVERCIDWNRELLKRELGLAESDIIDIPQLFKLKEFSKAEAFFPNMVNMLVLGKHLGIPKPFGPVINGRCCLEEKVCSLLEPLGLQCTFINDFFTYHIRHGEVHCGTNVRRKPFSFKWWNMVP

`O=C1C=C(Br)C(=O)c2ncccc21`: the IC50 result is “inactive”.
